Structures are written as SMILES.

From ChEMBL document CHEMBL1126594, “Studies directed toward the design of orally active renin inhibitors. 1. Some factors influencing the absorption of small peptides” (J Med Chem, 1993) come the findings set out here.

Data set [1] is described as follows: Integrated area under the plasma drug level-time curve after intraduodenal administration at a dose 10 mg/kg from portal circulation in salt-depleted cynomolgus monkeys using HPLC assay. Type of data set: ADME, organism-based, Macaca fascicularis. On the set-up: dose 10 mg/kg, route intraduodenal. As to conditions: cynomolgus monkey. An outline of the steps:
(§1)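 Salt-depleted cynomolgus monkeys, anesthetized, n = 4; 10 mg/kg intraduodenal in ethanol/HCl (110 mol %) diluted with aqueous hydroxypropyl methylcellulose (25% ethanol final, 10 mg/mL). 5-h experiment, systemic and portal sampling. Plasma (0.40 mL) mixed with 10% Na2CO3, extracted with ethyl acetate, assayed by HPLC; recoveries 75-85%. AUC as ng h/mL; mean ± SEM.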

Data set [2] is described as follows: Integrated area under the plasma drug level-time curve after intraduodenal administration at a dose 10 mg/kg from systemic circulation in salt-depleted cynomolgus monkeys using HPLC assay. On the set-up: dose 10 mg/kg, route intraduodenal. The following applies: cynomolgus monkey. Type of data set: ADME, organism-based, Macaca fascicularis. An outline of the steps: as §1

Data set [3] is described as follows: Peak plasma drug level after intraduodenal administration at a dose 10 mg/kg from portal circulation in salt-depleted cynomolgus monkeys using HPLC assay. On the set-up: dose 10 mg/kg, route intraduodenal. The class given is ADME, organism-based, Macaca fascicularis. As to conditions: cynomolgus monkey, read-out: Activity. An outline of the steps: as §1
Data set [4] can be described thus: Plasma level by the renin inhibition assay from samples taken at 10 minutes from portal circulation by administering 10 mg/kg intraduodenally to the rat.
The nature of data set [5]: Plasma level by the renin inhibition assay from samples taken at 10 minutes from systemic circulation by administering 10 mg/kg intraduodenally to the rat.
The nature of data set [6]: Plasma level by the renin inhibition assay from samples taken at 30 minutes from portal circulation by administering 10 mg/kg intraduodenally to the rat.
Data set [7] in a line: Plasma level by the renin inhibition assay from samples taken at 30 minutes from systemic circulation by administering 10 mg/kg intraduodenally to the rat.
Data set [8] is described as follows: Partition coefficient (logD7.4). The following applies: octanol/water, pH 7.4.
Data set [9] can be described thus: Peak plasma drug level after intraduodenal administration at a dose 10 mg/kg from systemic circulation in salt-depleted cynomolgus monkeys using HPLC assay. The class given is ADME, organism-based, Macaca fascicularis. On the set-up: dose 10 mg/kg, route intraduodenal. As to conditions: cynomolgus monkey, read-out: Activity. An outline of the steps:
as §1

Consider `CCN1C[C@@H]([C@H](O)[C@H](CC2CCCCC2)NC(=O)[C@H](Cc2cscn2)NC(=O)[C@@H](CC(=O)N2CCOCC2)Cc2ccccc2)OC1=O`, for which the exposure (AUC) in data set [1] was found to be 3800 ng·h/mL; in [2], 770 ng·h/mL. In addition, the Cmax is 3200 ng/mL in data set [3] and 360 ng/mL in [9]. For the same molecule, the results for the concentration at 10 min in data set [4] and in [5] were 1900 ng/mL and 320 ng/mL, respectively. In addition, the concentration at 0.5 h in data set [6] was determined as 1100 ng/mL; in [7] it was 300 ng/mL. In addition, the pH-dependent lipophilicity (logD) in data set [8] turned out to be 2.83.
